In ChEMBL document CHEMBL1145460, “Novel vanilloid receptor-1 antagonists: 3. The identification of a second-generation clinical candidate with improved physicochemical and pharmacokinetic properties” (J Med Chem, 2007):
Converted amounts (≈) assume the structure as drawn. The source made the active and inactive calls. The calls are words filed in the database; no cut-off is given here.

How the values were obtained:
[1] = Oral bioavailability in Sprague-Dawley rat at 5 mg/kg; assay type: ADME, organism-based; details: in vivo
Summary of the method: (§1)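 Fasted male Sprague-Dawley rats given 5 mg/kg orally as a suspension in 5% Tween 80/Oraplus; plasma sampled up to 8 h.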

[2] = AUC (0-inf) in Sprague-Dawley rat at 5 mg/kg, po up to 8 hrs; assay type: ADME, organism-based; parameters: time infinity, dose 5 mg/kg, route oral; details: plasma; summary of the method: as §1
[3] = Solubility in PBS; assay type: physicochemical
Summary of the method: (§2)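 Thermodynamic solubility determined in a high-throughput automated format; media 0.01 N HCl, PBS and simulated intestinal fluid.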

[4] = Clearance in Sprague-Dawley rat at 1 mg/kg, iv up to 6 hrs; assay type: ADME, organism-based; parameters: dose 1 mg/kg, route intravenous; details: in vivo
[5] = Solubility in 0.01N HCl; assay type: physicochemical; summary of the method: as §2
[6] = Solubility in SIF; assay type: physicochemical; summary of the method: as §2
[7] = AUC (0 to infinity) in Sprague-Dawley rat at 1 mg/kg, iv up to 6 hrs; assay type: ADME, organism-based; parameters: time infinity, dose 1 mg/kg, route intravenous; details: plasma
[8] = Volume of distribution in Sprague-Dawley rat at 1 mg/kg, iv up to 6 hrs; assay type: ADME, organism-based; parameters: dose 1 mg/kg, route intravenous; details: in vivo, read-out: Vss
[9] = Half life in Sprague-Dawley rat at 1 mg/kg, iv; assay type: ADME, organism-based; parameters: dose 1 mg/kg, route intravenous; details: in vivo
[10] = biological target: T1, Transient receptor potential cation channel subfamily V member 1 (Rattus norvegicus, UniProt O35433); assay: Inhibition of rat TRPV1 expressed in CHO cells assessed as capsaicin-induced Ca2+ influx; assay type: cell-based
[11] = biological target: T1, Transient receptor potential cation channel subfamily V member 1; assay: Inhibition of rat TRPV1 expressed in CHO cells assessed as acid-induced Ca2+ influx; assay type: cell-based
Rattus norvegicus [12] = species on record: Rattus norvegicus; assay: Reduction of thermal hyperalgesia in rat model of CFA-induced inflammation in assessed as minimum effective dose; assay type: functional; details: read-out: MED
Summary of the method: (§3)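 Complete Freund's adjuvant injected to induce inflammatory thermal hyperalgesia in rats; oral dose-response, minimum effective dose determined, with corresponding plasma level measured.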

Rattus norvegicus [13] = species on record: Rattus norvegicus; assay: Plasma concentration in rat with capsaicin-evoked paw flinching; assay type: ADME, organism-based; details: in vivo
[14] = Oral bioavailability in dog at 3 mg/kg; assay type: ADME, organism-based, Canis lupus familiaris; details: in vivo
Summary of the method: (§4)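 Fasted male animals dosed orally at 3 mg/kg, vehicle 10% Pluronic F108 in either Oraplus or H₂O.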

[15] = Volume of distribution at steady state in monkey at 1 mg/kg, iv; assay type: ADME, organism-based, Macaca mulatta; parameters: dose 1 mg/kg, route intravenous; details: rhesus monkey, in vivo, read-out: Vss
Summary of the method: (§5)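 Fed male animals given 1 mg/kg intravenously in 80% PEG-400/H₂O.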

[16] = Half life in monkey at 1 mg/kg, iv; assay type: ADME, organism-based, Macaca mulatta; parameters: dose 1 mg/kg, route intravenous; details: rhesus monkey, in vivo; summary of the method: as §5
[17] = Clearance in monkey at 1 mg/kg, iv; assay type: ADME, organism-based, Macaca mulatta; parameters: dose 1 mg/kg, route intravenous; details: rhesus monkey, in vivo; summary of the method: as §5
[18] = Half life in dog at 1 mg/kg, iv; assay type: ADME, organism-based, Canis lupus familiaris; parameters: dose 1 mg/kg, route intravenous; details: in vivo; summary of the method: as §5
Rattus norvegicus [19] = assay: Inhibition of capsaicin-induced flinching in rat at 10 mg/kg, po up to 8 hrs; assay type: functional, organism-based; parameters: dose 10 mg/kg
Summary of the method: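 Rats given 10 mg/kg orally; capsaicin-induced flinching challenged at intervals up to 8 h after dosing.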

[20] = Half life in Sprague-Dawley rat at 1 mg/kg, iv after 72 hrs; assay type: ADME, organism-based; parameters: dose 1 mg/kg, route intravenous; details: in vivo
[21] = Clearance in dog at 1 mg/kg, iv; assay type: ADME, organism-based, Canis lupus familiaris; parameters: dose 1 mg/kg, route intravenous; details: in vivo; summary of the method: as §5
[22] = Oral bioavailability in monkey at 3 mg/kg; assay type: ADME, organism-based, Macaca mulatta; details: rhesus monkey, in vivo; summary of the method: as §4
[23] = Volume of distribution at steady state in Sprague-Dawley rat at 1 mg/kg, iv after 72 hrs; assay type: ADME, organism-based; parameters: dose 1 mg/kg, route intravenous; details: in vivo, read-out: Vss
[24] = Volume of distribution at steady state in dog at 1 mg/kg, iv; assay type: ADME, organism-based, Canis lupus familiaris; parameters: dose 1 mg/kg, route intravenous; details: in vivo, read-out: Vss; summary of the method: as §5
Rattus norvegicus [25] = species on record: Rattus norvegicus; assay: Plasma concentration in rat model of CFA-induced inflammation; assay type: ADME, organism-based; details: in vivo; summary of the method: as §3
Rattus norvegicus [26] = assay: Suppression of capsaicin-evoked paw flinching in orally dosed rat; assay type: functional; details: po
[27] = Clearance in Sprague-Dawley rat at 1 mg/kg, iv after 72 hrs; assay type: ADME, organism-based; parameters: dose 1 mg/kg, route intravenous; details: in vivo
[28] = AUC (0 to infinity) in Sprague-Dawley rat at 3 mg/kg, po up to 8 hrs; assay type: ADME, organism-based; parameters: time infinity, dose 3 mg/kg, route oral; details: plasma
Summary of the method: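 Fasted male Sprague-Dawley rats were given a single oral dose of 3 mg/kg as a suspension in 5% Tween 80/Oraplus. Plasma was sampled for up to 8 h, and AUC0-∞ was reported in ng·h/mL.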

T1 sequence (O35433 whole entry): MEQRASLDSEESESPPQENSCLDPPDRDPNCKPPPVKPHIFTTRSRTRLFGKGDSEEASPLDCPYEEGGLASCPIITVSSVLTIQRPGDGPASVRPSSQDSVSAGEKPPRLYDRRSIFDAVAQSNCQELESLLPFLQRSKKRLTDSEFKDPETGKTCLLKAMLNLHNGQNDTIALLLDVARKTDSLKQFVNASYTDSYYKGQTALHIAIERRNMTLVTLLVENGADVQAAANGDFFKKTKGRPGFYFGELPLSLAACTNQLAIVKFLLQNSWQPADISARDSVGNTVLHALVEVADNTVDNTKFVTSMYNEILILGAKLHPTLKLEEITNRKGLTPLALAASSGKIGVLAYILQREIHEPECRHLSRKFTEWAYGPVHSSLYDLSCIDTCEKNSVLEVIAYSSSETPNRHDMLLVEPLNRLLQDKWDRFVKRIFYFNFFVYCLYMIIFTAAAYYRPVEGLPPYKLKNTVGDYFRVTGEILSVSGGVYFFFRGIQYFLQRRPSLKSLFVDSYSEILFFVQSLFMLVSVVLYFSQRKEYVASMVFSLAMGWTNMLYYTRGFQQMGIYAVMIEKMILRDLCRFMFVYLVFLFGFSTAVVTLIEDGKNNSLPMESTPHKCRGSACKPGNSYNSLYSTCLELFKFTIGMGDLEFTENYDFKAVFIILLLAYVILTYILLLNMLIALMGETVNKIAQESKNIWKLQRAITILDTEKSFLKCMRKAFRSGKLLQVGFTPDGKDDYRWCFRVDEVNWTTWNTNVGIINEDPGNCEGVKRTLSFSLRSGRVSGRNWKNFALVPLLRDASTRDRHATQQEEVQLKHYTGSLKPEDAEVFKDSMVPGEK

## CC(=O)Nc1nc2c(Oc3cc(N4CCN([C@@H](C)c5ccc(F)cc5)CC4)ncn3)cccc2s1
[1]
  bioavailability: 93%
[2]
  AUC(0-inf): 2550 ng·h/mL
[3]
  solubility: 31 µg/mL (≈ 62.9 µM)
[4]
  clearance: 30 mL/min/kg
[5]
  solubility: ≥ 200 µg/mL
[6]
  solubility: 121 µg/mL (≈ 246 µM)
[7]
  AUC(0-inf): 550 ng·h/mL
[8]
  Vd: 5.7 L/kg
[9]
  half-life: 2.5 h

## CC(=O)Nc1nc2c(Oc3cc(N4CCNCC4)ncn3)cccc2s1
[10]
  IC50: > 4000 nM
[11]
  IC50: > 4000 nM
[5]
  solubility: 173 µg/mL (≈ 467 µM)

## CC(=O)Nc1nc2c(Oc3cc(N4CCN(C(C)c5ccc(F)cc5)CC4)ncn3)cccc2s1 (centres undefined)
[1]
  bioavailability: 35%
[2]
  AUC(0-inf): 1800 ng·h/mL
[3]
  solubility: 5 µg/mL (≈ 10.2 µM)
[4]
  clearance: 18.3 mL/min/kg
[5]
  solubility: ≥ 200 µg/mL
[6]
  solubility: 34 µg/mL (≈ 69 µM)
[7]
  AUC(0-inf): 1000 ng·h/mL
[8]
  Vd: 2.9 L/kg
[9]
  half-life: 2.4 h

## CC(=O)Nc1nc2c(Oc3cc(C4=CCC(C(F)(F)F)CC4)ncn3)cccc2s1 (centres undefined)
[10]
  IC50: 27 nM
[11]
  IC50: 2.4 nM
[5]
  solubility: 13 µg/mL (≈ 29.9 µM)

## COc1ccc(C(C)N2CCN(c3cc(Oc4cccc5sc(NC(C)=O)nc45)ncn3)CC2)cc1 (centres undefined)
[5]
  solubility: ≥ 200 µg/mL

## CC(=O)Nc1nc2c(Oc3cc(N4CCN(C(c5ccccc5)c5ccccc5)CC4)ncn3)cccc2s1
[5]
  solubility: 46 µg/mL (≈ 85.7 µM)

## CC(=O)Nc1nc2c(Oc3cc(N4CCN(C(C)c5ccc(C(F)(F)F)cc5)CC4)ncn3)cccc2s1 (centres undefined)
[1]
  bioavailability: 3%
[2]
  AUC(0-inf): 120 ng·h/mL
[3]
  solubility: 5 µg/mL (≈ 9.22 µM)
[10]
  IC50: 5 nM
[4]
  clearance: 23.3 mL/min/kg
[11]
  IC50: 1.8 nM
[5]
  solubility: ≥ 200 µg/mL
[6]
  solubility: 121 µg/mL (≈ 223 µM)
[7]
  AUC(0-inf): 720 ng·h/mL
[8]
  Vd: 4.5 L/kg
[9]
  half-life: 2.7 h

## CC(=O)Nc1nc2c(Oc3cc(N4CCN(CC(F)(F)F)CC4)ncn3)cccc2s1
[10]
  IC50: 380 nM
[11]
  IC50: 120 nM
[5]
  solubility: ≥ 200 µg/mL

## CC(=O)Nc1nc2c(Oc3cc(N4CCN(C(C)c5ccccc5F)CC4)ncn3)cccc2s1 (centres undefined)
[4]
  clearance: 50 mL/min/kg
[5]
  solubility: ≥ 200 µg/mL

## CC(=O)Nc1nc2c(Oc3cc(N4CCN(C(C)C)CC4)ncn3)cccc2s1
[5]
  solubility: ≥ 200 µg/mL

## CC(=O)Nc1nc2c(Oc3cc(N4CCN(CCc5ccccc5)CC4)ncn3)cccc2s1
[5]
  solubility: ≥ 200 µg/mL

## CCC(c1ccccc1)N1CCN(c2cc(Oc3cccc4sc(NC(C)=O)nc34)ncn2)CC1 (centres undefined)
[5]
  solubility: ≥ 200 µg/mL

## CC(=O)Nc1nc2c(Oc3cc(N4CCN(C(C)(C)c5ccccc5)CC4)ncn3)cccc2s1
[5]
  solubility: ≥ 200 µg/mL

## CC(=O)Nc1nc2c(Oc3cc(N4CCN(C(C)c5cccc(F)c5)CC4)ncn3)cccc2s1 (centres undefined)
[4]
  clearance: 53.3 mL/min/kg
[5]
  solubility: ≥ 200 µg/mL

## CC(=O)Nc1nc2c(Oc3cc(N4CCOCC4)ncn3)cccc2s1
[10]
  IC50: > 4000 nM
[11]
  IC50: > 4000 nM
[5]
  solubility: 32 µg/mL (≈ 86.2 µM)

## CC(=O)Nc1nc2c(Oc3cc(N4CCN(C(C)c5ccccc5)CC4)ncn3)cccc2s1 (centres undefined)
[4]
  clearance: 65 mL/min/kg
[5]
  solubility: ≥ 200 µg/mL

## CC(=O)Nc1nc2c(Oc3cc(N4CCN(Cc5ccccc5)CC4)ncn3)cccc2s1
[5]
  solubility: ≥ 200 µg/mL

## CC(=O)Nc1nc2c(Oc3cc(N4CCN([C@H](C)c5ccc(F)cc5)CC4)ncn3)cccc2s1
[1]
  bioavailability: 51%
Rattus norvegicus [12]
  minimal effective dose: 1 mg/kg
Rattus norvegicus [13]
  Cp: 128 ng/mL
[14]
  bioavailability: 83%
[15]
  Vd: 0.9 L/kg
[2]
  AUC(0-inf): 3100 ng·h/mL
[3]
  solubility: 7 µg/mL (≈ 14.2 µM)
[16]
  half-life: 3.2 h
[17]
  clearance: 6.67 mL/min/kg
[18]
  half-life: 2.7 h
Rattus norvegicus [19]
  Activity: Active
[4]
  clearance: 13.3 mL/min/kg
[20]
  half-life: 3.8 h
[21]
  clearance: 40 mL/min/kg
[22]
  bioavailability: 12%
[23]
  Vd: 2.6 L/kg
[24]
  Vd: 4 L/kg
Rattus norvegicus [25]
  Cp: 70 ng/mL
[5]
  solubility: ≥ 200 µg/mL
[6]
  solubility: 64 µg/mL (≈ 130 µM)
[7]
  AUC(0-inf): 1200 ng·h/mL
[8]
  Vd: 2.8 L/kg
[9]
  half-life: 2.7 h
Rattus norvegicus [26]
  ED50: 1.9 mg/kg
[27]
  clearance: 13.8 mL/min/kg

## CC(=O)Nc1nc2c(Oc3cc(C4CCC(C(F)(F)F)CC4)ncn3)cccc2s1 (centres undefined)
[10]
  IC50: 350 nM
[11]
  IC50: 10 nM
[5]
  solubility: 5 µg/mL (≈ 11.5 µM)

## CC(=O)Nc1nc2c(Oc3cc(-c4ccc(C(F)(F)F)cc4)ncn3)cccc2s1 [AMG-517]
[28]
  AUC(0-inf): 12500 ng·h/mL
[1]
  bioavailability: 32%
[3]
  solubility: < 1 µg/mL
[5]
  solubility: < 1 µg/mL
[8]
  Vd: 1.6 L/kg

## CC(=O)Nc1nc2c(Oc3cc(N4CCC(C(F)(F)F)CC4)ncn3)cccc2s1
[10]
  IC50: 330 nM
[11]
  IC50: 19 nM
[5]
  solubility: 9 µg/mL (≈ 20.6 µM)

## CC(=O)Nc1nc2c(Oc3cc(N4CCN(CC(C)(C)C)CC4)ncn3)cccc2s1
[10]
  IC50: 3 nM
[4]
  clearance: 25 mL/min/kg
[11]
  IC50: 5 nM
[5]
  solubility: ≥ 200 µg/mL

## CC(=O)Nc1nc2c(Oc3cc(N4CCN(C(C)(C)C)CC4)ncn3)cccc2s1
[10]
  IC50: 1500 nM
[11]
  IC50: > 4000 nM
[5]
  solubility: ≥ 200 µg/mL

## CC(=O)Nc1nc2c(Oc3cc(N4CCN(c5ccccc5)CC4)ncn3)cccc2s1
[4]
  clearance: 16.7 mL/min/kg
[5]
  solubility: 1.5 µg/mL (≈ 3.36 µM)
